Assay results from ChEMBL document CHEMBL4765234 (J Med Chem, 2016).
Values belong to the compound of their own block, whether it stands above or below them. The source made the active and inactive calls. No cut-off for these calls is given here.

Tests used:
[1] = AUC in hyperglycemic Balb/c mouse plasma at greater than 0.58 mg/kg measured upto 60 mins; format: ADME, organism-based; design: dose 0.58 mg/kg, time <=60
[2] = Volume of distribution at steady state in mouse at 10 mg/kg, po or 1 mg/kg, iv by LC/MS/MS analysis; format: ADME, organism-based; details: in vivo, read-out: Vdss
In short: (§1)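 Mice, rats and beagle dogs dosed; blood drawn at set times into EDTA, processed to plasma and assayed by LC/MS/MS. Parameters (clearance, Vdss, terminal half-life, Cmax, Tmax, oral bioavailability) derived by noncompartmental analysis.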

[3] = Elimination half-life in mouse plasma at 10 mg/kg, po or 1 mg/kg, iv by LC/MS/MS analysis; details: read-out: beta t1/2 (converted)
[4] = Elimination half-life in rat plasma at 10 mg/kg, po or 3 mg/kg, iv by LC/MS/MS analysis; details: read-out: beta t1/2 (converted)
[5] = Oral bioavailability in rat at 10 mg/kg by LC/MS/MS analysis; format: ADME, organism-based; details: in vivo; in short: as §1
[6] = Oral bioavailability in dog at 5 mg/kg by LC/MS/MS analysis; format: ADME, organism-based, Canis lupus familiaris; details: in vivo; in short: as §1
[7] = Cmax in rat plasma at 10 mg/kg, po or 3 mg/kg, iv by LC/MS/MS analysis; format: ADME, organism-based; design: dose 10 mg/kg
In short: (§2)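 Dosing was oral and intravenous in mice, rats or beagle dogs. Blood was drawn at set time points into EDTA and processed to plasma. Plasma was assayed by LC/MS/MS. Clearance, Cmax and terminal half-life were derived by noncompartmental analysis.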

[8] = Drug metabolism in human hepatocytes assessed as O-dealkylation by measuring 4-((2,3-dihydrospiro[indene-1,4'-piperidine]-1'-yl)methyl)benzoic acid metabolite formation by LC-MS/MS analysis; format: ADME, cell-based, Hepatocyte
[9] = Cmax in mouse plasma at 10 mg/kg, po or 1 mg/kg, iv by LC/MS/MS analysis; format: ADME, organism-based; design: dose 10 mg/kg; in short: as §2
[10] = target: Free fatty acid receptor 1 (Homo sapiens, UniProt O14842); assay: Displacement of [3H]-(S)-2-(6-((2',6'-dimethyl-4'-(3-(methylsulfonyl)propoxy)biphenyl-3-yl)methoxy)-2,3-dihydrobenzofuran-3-yl)acetic acid from human recombinant full-length GPR40 expressed in human HEK293 cell membrane assessed as Koff rate measured after 2 hrs by radioligand competitive assay; format: cell membranes; details: filed as agonist
Free fatty acid receptor 1, sequence (O14842 whole entry): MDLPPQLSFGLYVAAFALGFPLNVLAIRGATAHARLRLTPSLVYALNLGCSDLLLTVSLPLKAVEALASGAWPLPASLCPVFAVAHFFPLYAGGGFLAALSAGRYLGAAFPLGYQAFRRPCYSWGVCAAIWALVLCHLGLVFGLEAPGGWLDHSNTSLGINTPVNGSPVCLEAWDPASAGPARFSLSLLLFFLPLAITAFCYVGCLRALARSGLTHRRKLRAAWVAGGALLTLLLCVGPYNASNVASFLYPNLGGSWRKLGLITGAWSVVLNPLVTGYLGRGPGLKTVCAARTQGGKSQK

[11] = target: Free fatty acid receptor 1 (Mus musculus) (UniProt Q76JU9); assay: Agonist activity at GPR40 in mouse pancreatic islets assessed as induction of glucose-mediated insulin secretion measured after 90 mins in EBSS buffer by ELISA; details: filed as agonist
Free fatty acid receptor 1 (Mus musculus), sequence (Q76JU9 whole entry): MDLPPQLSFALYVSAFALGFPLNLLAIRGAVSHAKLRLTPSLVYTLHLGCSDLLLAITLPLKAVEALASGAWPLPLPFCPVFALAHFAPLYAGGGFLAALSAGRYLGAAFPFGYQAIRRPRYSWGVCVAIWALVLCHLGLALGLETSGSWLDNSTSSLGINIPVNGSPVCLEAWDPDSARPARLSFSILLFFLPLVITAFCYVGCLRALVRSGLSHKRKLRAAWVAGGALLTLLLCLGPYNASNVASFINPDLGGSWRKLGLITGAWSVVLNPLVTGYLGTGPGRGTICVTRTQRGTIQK

[12] = Half-life in mouse at 10 mg/kg, po or 1 mg/kg, iv by LC/MS/MS analysis; format: ADME, organism-based; details: in vivo; in short: as §1
[13] = Cmax in dog plasma at 5 mg/kg, po or 1 mg/kg, iv by LC/MS/MS analysis; format: ADME, organism-based, Canis lupus familiaris; design: dose 5 mg/kg; in short: as §2
[14] = Half-life in rat at 10 mg/kg, po or 3 mg/kg, iv by LC/MS/MS analysis; format: ADME, organism-based; details: in vivo; in short: as §1
[15] = AUC in hyperglycemic Balb/c mouse plasma at […] measured upto 60 mins; format: ADME, organism-based
[16] = Apparent volume of distribution in type 2 diabetic mellitus human at 270 mg, po administered as single dose; format: ADME, organism-based; details: in vivo, read-out: Vz/F
In short: (§3)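 Type 2 diabetic subjects each received a single oral dose. Plasma drug levels were followed over time. Parameters were derived by noncompartmental analysis and reported as geometric means with CV%. CL/F is apparent total clearance and Vz/F is apparent terminal-phase volume.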

[17] = Half life in type 2 diabetic mellitus human at 270 mg, po administered as single dose; format: ADME, organism-based; details: in vivo; in short: as §3
[18] = Drug metabolism in dog plasma assessed as conjugation with glucuronide metabolite formation by LC-MS/MS analysis; format: ADME, cell-free, Canis lupus familiaris
[19] = Tmax in type 2 diabetic mellitus human at 540 mg, po administered as single dose; format: ADME, organism-based; details: in vivo
In short: (§4)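 Single oral dose given to type 2 diabetic subjects; plasma drug levels followed over time. Cmax, Tmax, terminal half-life, AUC(0−∞), CL/F and Vz/F obtained by noncompartmental analysis and reported as geometric means with CV%.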

[20] = Half life in type 2 diabetic mellitus human at 540 mg, po administered as single dose; format: ADME, organism-based; details: in vivo
[21] = AUC ( 0 to infinity) in type 2 diabetic mellitus human at 1080 mg, po administered as single dose; format: ADME, organism-based; design: time infinity, route oral, dose 1080 mg; details: in vivo; in short: as §3
[22] = Half life in type 2 diabetic mellitus human at 1080 mg, po administered as single dose; format: ADME, organism-based; details: in vivo; in short: as §3
[23] = Cmax in type 2 diabetic mellitus human at 270 mg, po administered as single dose; format: ADME, organism-based; design: route oral, dose 270 mg; details: in vivo; in short: as §3
[24] = Tmax in rat at 3 mg/kg, po or 1 mg/kg, iv by LC/MS/MS analysis; format: ADME, organism-based; details: in vivo
In short: (§5)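 Dosed to mice, rats or beagle dogs. Blood collected at selected time points with EDTA anticoagulant, processed to plasma and analysed by LC/MS/MS. Parameters obtained by noncompartmental analysis.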

[25] = Cmax in type 2 diabetic mellitus human at 1080 mg, po administered as single dose; format: ADME, organism-based; design: route oral, dose 1080 mg; details: in vivo; in short: as §3
[26] = AUC ( 0 to infinity) in type 2 diabetic mellitus human at 540 mg, po administered as single dose; format: ADME, organism-based; design: route oral, time infinity, dose 540 mg; details: in vivo; in short: as §3
[27] = Tmax in dog at 3 mg/kg, po or 1 mg/kg, iv by LC/MS/MS analysis; format: ADME, organism-based, Canis lupus familiaris; details: in vivo; in short: as §5
[28] = Apparent volume of distribution in type 2 diabetic mellitus human at 540 mg, po administered as single dose; format: ADME, organism-based; details: in vivo, read-out: Vz/F; in short: as §3
[29] = Tmax in type 2 diabetic mellitus human at 270 mg, po administered as single dose; format: ADME, organism-based; details: in vivo; in short: as §4
[30] = Oral bioavailability in rat at 3 mg/kg by LC/MS/MS analysis; format: ADME, organism-based; details: in vivo; in short: as §5
[31] = Drug metabolism in dog urine assessed as metabolite formation by LC-MS/MS analysis; format: ADME, tissue-based, Canis lupus familiaris
[32] = Drug metabolism in dog hepatocytes assessed as demethylation by LC-MS/MS analysis; format: ADME, cell-based, Canis lupus familiaris, Hepatocyte
[33] = AUC ( 0 to infinity) in type 2 diabetic mellitus human at 270 mg, po administered as single dose; format: ADME, organism-based; design: time infinity, route oral, dose 270 mg; details: in vivo; in short: as §3
[34] = AUC in hyperglycemic Balb/c mouse plasma at 5.6 mg/kg measured upto 60 mins; format: ADME, organism-based; design: dose 5.6 mg/kg, time <=60
[35] = Drug metabolism in mouse hepatocytes assessed as oxidation by LC-MS/MS analysis; format: ADME, cell-based, Hepatocyte
[36] = Drug metabolism in dog urine assessed as N-dealkylation by LC-MS/MS analysis; format: ADME, tissue-based, Canis lupus familiaris
[37] = Drug distribution in C57BL/6 mouse colon at 3 microg/kg, iv administered as single dose observed at 20 to 40 mins by LC-MS/MS analysis; format: ADME, organism-based; details: in vivo, 0.003 mg/kg, time 20-40 min, dose 3 µg/kg
In short: (§6)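 Tracer microdose study in fed male C57BL/6 mice: single 3 μg/kg IV dose in 25% HP-BCD. Mice were killed by cervical dislocation, and spleen, ascending colon, skeletal muscle and plasma were sampled at 20 and 40 min.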

[38] = Drug distribution in C57BL/6 mouse skeletal muscle at 3 microg/kg, iv administered as single dose observed at 20 to 40 mins by LC-MS/MS analysis; format: ADME, organism-based, Skeletal muscle tissue; details: in vivo, 0.003 mg/kg, time 20-40 min, dose 3 µg/kg; in short: as §6
[39] = Drug distribution in C57BL/6 mouse plasma at 3 microg/kg, iv administered as single dose observed at 20 to 40 mins by LC-MS/MS analysis; format: ADME, organism-based; details: in vivo, 0.003 mg/kg, time 20-40 min, dose 3 µg/kg; in short: as §6

SMILES: CC#C[C@@H](CC(=O)O)c1ccc(OCc2ccc(CN3CCC4(C=Cc5ccccc54)CC3)cc2)cc1 [LY2881835]
AUC at 1 h [1]: 218 ng·h/mL | Vd [2]: 1.4 L/kg | half-life [3]: 2 h | half-life [4]: 2 h | bioavailability [5]: 71% | bioavailability [6]: 74% | Cmax [7]: 11200 ng/mL | Drug metabolism [8]: Metabolite_Detected | Cmax [9]: 1100 ng/mL | K [10]: 0.00822 min⁻¹ | Activity [11]: Active | half-life [12]: 2.1 h | Cmax [13]: 2860 ng/mL | half-life [14]: 2.1 h

SMILES: CC#C[C@@H](CC(=O)O)c1ccc(OCc2ccc(CN3CCC4(CC3)CN(C)c3ccccc34)cc2)cc1
AUC at 1 h [15]: 1030 ng·h/mL

Vd/F [16]: 244 L | half-life [17]: 12.1 h | Drug metabolism [18]: Metabolite_Detected | Tmax [19]: 4 h | half-life [20]: 14.5 h | AUC(0-inf) [21]: 97300 ng·h/mL | half-life [22]: 22.4 h | Cmax [23]: 2000 ng/mL | Tmax [24]: 0.6 h | Cmax [25]: 7950 ng/mL | AUC(0-inf) [26]: 41400 ng·h/mL | Tmax [27]: 0.5 h | Vd/F [28]: 273 L | Tmax [29]: 2.75 h | bioavailability [30]: 95% | Drug metabolism [31]: Metabolite_Notdetected | Drug metabolism [32]: Metabolite_Detected | AUC(0-inf) [33]: 19400 ng·h/mL
SMILES: CC#C[C@@H](CC(=O)O)c1ccc(OCc2ccc(CN3CCCc4cccc(OC)c43)s2)cc1

SMILES: CC#C[C@@H](CC(=O)O)c1ccc(OCc2ccc(CN3CCC4(CCc5ccccc54)CC3)s2)cc1
AUC at 1 h [34]: 898 ng·h/mL | Tmax [24]: 0.5 h | Tmax [27]: 2 h | bioavailability [30]: 46% | Drug metabolism [35]: Metabolite_Detected | Drug metabolism [36]: Metabolite_Detected

SMILES: O=C(O)CCc1ccc(OCc2ccc(CN3CCC4(C=Cc5ccccc54)CC3)cc2)cc1F
K [10]: 0.0866 min⁻¹

SMILES: CC#C[C@@H](CC(=O)O)c1ccc(OCc2ccc(CN3CCC4(C=Cc5ccccc54)CC3)s2)cc1
Drug uptake [37]: Active | Drug uptake [38]: Active | Drug uptake [39]: Active
